Source: the EternaBench riboswitch data

Test system: MS2 coat protein
Experiment: apparent Kd, MS2 coat protein; higher = weaker binding; RNA-MaP array; tryptophan 2.4 mM where present
Outline: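 Binding was read on Illumina sequencing-chip clusters where stalled E. coli RNA polymerase had transcribed each design. A titration of SNAP-549-labelled MS2 coat protein began at 0.7 or 1.5 nM and doubled to 3 µM, once without ligand and once with constant ligand, in 100 mM Tris-HCl pH 7.5, 80 mM KCl, 4 mM MgCl2, BSA, DTT, yeast tRNA and Tween-20. The apparent Kd is the median of filtered per-cluster binding-curve fits, based on green signal normalised to red-channel RNA signal and control-cluster median Fmax.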

[1] = designed as: ON switch for tryptophan, no ligand
[2] = ligand present: tryptophan, designed as: ON switch for tryptophan
[3] = designed as: OFF switch for tryptophan, no ligand
[4] = ligand present: tryptophan, designed as: OFF switch for tryptophan

With “AACAUGAGGAUCACCCAUGUACAUUUCGAUCGAGGACCGGUACGGCCGCCACUCGAAAACAUGAGGAUCACCCAUGUUCAACAGG” as the sequence, how does the “apparent Kd” value [1] read?
The value was 296 nM.

What about the “apparent Kd” value [2] of the same sequence?
Its value is 184 nM.

With “CUCAUCCACGCGGCCGCCACUAUAUUGUGGUGUGAGUGUGACGUAUUACAUGAGGAUCACCCAUGUAGGACCGGGCGUGGAUGAG” as the sequence, how does the “apparent Kd” value [3] read?
The value was 34.6 nM.

And the “apparent Kd” value [4]?
The value was 308 nM.

How did the “apparent Kd” value [1] turn out when “UCGGAUGCGGCGGCCGCCACUCGCGGAUAACGAUAGCUUAACAUGAGGAUCACCCAUGUGUCAUGGAGGACCGGGCCCAUACCGU” was run?
The value was 23.4 nM.

And the “apparent Kd” value [2]?
Its value is 20.7 nM.

How did the “apparent Kd” value [1] turn out when “UGUCAGCGAAAGUUGACAUGUCUUGCUGGUCGAGGACCGGUACGGCCGCCACUCGAUCUCUCGCACAUGAGGAUCACCCAUGUUG” was run?
The value was 12.6 nM.

And the “apparent Kd” value [2]?
The value was 13.4 nM.

Which results are given for “UUCGUAUUGUCGGCCGCCACUGCAACAUGAGGAUCACCCAUGUAAAUUUGGGAGUAGUUAUAUUACAGGACCGGGACAAUAGUAA”?
apparent Kd [3]: 102 nM; apparent Kd [4]: 139 nM

What does the source list for “AGCCACUCGAGUGAUCCUCACGAGUGGCUACGAGGACCGGUACGGCCGCCACUCGAAUUAACAUGAGGAUCACCCAUGUAAUCAU”?
apparent Kd [1]: 31.5 nM; apparent Kd [2]: 111 nM

How did the “apparent Kd” value [3] turn out when “UUAGUAACGACGGCCGCCACUGAAUUUGAACAUGAGGAUCACCCAUGUAGAGAUCCUAGAAUAAACAGGACCGGGUCUGAUAAUG” was run?
Its value is 95.7 nM.

And the “apparent Kd” value [4]?
The value was 118 nM.

What does the source list for “GAACAGUCGGACAUGAGGAUCACCCAUGUGCGAGGACCGGUACGGCCGCCACUCGACAAGGGCGGUCCCGAAGCGAACAUACGCG”?
apparent Kd [3]: 23.8 nM; apparent Kd [4]: 14.7 nM

What does the source list for “AACAUGAGGAUCACCCAUGUGUCCUCGAAACGAGGACCGGUACGGCCGCCACUCGAAUAAGGUGUUGACGAAAAGUCAGCACCAA”?
apparent Kd [3]: 274 nM; apparent Kd [4]: 501 nM

How did the “apparent Kd” value [3] turn out when “AACAUGAGGAUCACCCAUGUGUCCUCGAAACGAGGACCGGUACGGCCGCCACUCGACGUAUGUUGACGAAAAGUCAGCAUACGAA” was run?
Its value is 281 nM.

What about the “apparent Kd” value [4] of the same sequence?
Its value is 885 nM.

How did the “apparent Kd” value [1] turn out when “CUACAUUUGUAGAAACCGGUCAACAAUAAUCGAGGACCGGUACGGCCGCCACUCGAUGUGUUAUACACAUGAGGAUCACCCAUGU” was run?
Its value is 21.1 nM.

And the “apparent Kd” value [2]?
Its value is 17.4 nM.

Which “apparent Kd” value [3] does the source give for “UUCAGCUAGUCGGCCGCCACUACAUGAGGAUCACCCAUGUCGGUCCUCACUGCUUCGGCAGUGUGUAGGACCGGGACUAGCUGAG” here?
Its value is 72.3 nM.

What about the “apparent Kd” value [4] of the same sequence?
The value was 720 nM.

How did the “apparent Kd” value [1] turn out when “UGUCAUGGAAACAUGACAGGUCUUACCGGUCGAGGACCGGUACGGCCGCCACUCGAUUGGUGGCACAUGAGGAUCACCCAUGUUA” was run?
Its value is 29 nM.

And the “apparent Kd” value [2]?
The value was 26.7 nM.

With “UGUAUUACGAAAGUAGUACAUCGUGUUCGACGAGGACCGGUACGGCCGCCACUCGGACAUGAGGAUCACCCAUGUAGCGAAAGCU” as the sequence, how does the “apparent Kd” value [1] read?
Its value is 158 nM.

And the “apparent Kd” value [2]?
Its value is 256 nM.

“AUAAAUAAUAAAUAAAAUAAAAUGGGUGAACGAGGACCGGUACGGCCGCCACUCGGACAUGAGGAUCACCCAUGUCCAUGUGAAA” was tested. Which “apparent Kd” value [3] did it give?
Its value is 19.5 nM.

What about the “apparent Kd” value [4] of the same sequence?
Its value is 46.1 nM.

What does the source list for “AUUAAUAAUAUGUAGACGGCGGAGACGAGACGAGGACCGGUACGGCCGCCACUCGUGUUAGUUAACAUGAGGAUCACCCAUGUUA”?
apparent Kd [1]: 12.5 nM; apparent Kd [2]: 12.8 nM

What does the source list for “CGCCACUCGAGUGAUCCUCACGAGUGGCUACGAGGACCGGUACGGCCGCCACUCGAAUUAACAUGAGGAUCACCCAUGUAAUCUA”?
apparent Kd [1]: 56.7 nM; apparent Kd [2]: 27.7 nM

Which results are given for “GGUUACUCUACGGCCGCCACUGAACAUGAGGAUCACCCAUGUAAUGUUCAGUAGUCUUUAGACAACAGGACCGGGUAGUGUAACC”?
apparent Kd [1]: 228 nM; apparent Kd [2]: 215 nM

For “AAACAUGAGGCGGCCGCCACUGUAUGAACAUGAGGAUCACCCAUGUAUGUACCCAUGUGUGUACACAGGACCGGGCCAUGUGGAU”, which “apparent Kd” value [3] is on record?
The value was 28.1 nM.

And the “apparent Kd” value [4]?
The value was 19.9 nM.

Which results are given for “GCUGGACUUUCGGCCGCCACUGAGAGAGUCGUGUGAACAUGAGGAUCACCCAUGUAAUAUAUAUACAGGACCGGGAGGGUUGUGC”?
apparent Kd [3]: 11.8 nM; apparent Kd [4]: 11.9 nM

Which “apparent Kd” value [3] does the source give for “GGAGUAGGAAACUAUUCCAAUCCUCGUGAACGAGGACCGGUACGGCCGCCACUCGAUAAUUAAUAACAUGAGGAUCACCCAUGUA” here?
The value was 83.7 nM.

What about the “apparent Kd” value [4] of the same sequence?
Its value is 121 nM.

Which results are given for “GCAUCCUAGUCGGCCGCCACUGCAUCACCAGUGGCAGGUGAUCAACAUGAGGAUCACCCAUGUAGCAGGACCGGGACUAGGAUGC”?
apparent Kd [1]: 135 nM; apparent Kd [2]: 43.7 nM

With “AACUUCGCAUAGGAAAACUAUGUGAAGAAUCGAGGACCGGUACGGCCGCCACUCGUCCUCAACAUGAGGAUCACCCAUGUAAUAA” as the sequence, how does the “apparent Kd” value [3] read?
Its value is 18.9 nM.

And the “apparent Kd” value [4]?
The value was 34.8 nM.

How did the “apparent Kd” value [3] turn out when “ACAUGAGGAUCACCCAUGUGAAGCAGGGUACGAGGACCGGUACGGCCGCCACUCGAACAUUAUAACGAGUGAAUGGCAACGAUGU” was run?
The value was 11.9 nM.

And the “apparent Kd” value [4]?
Its value is 14.2 nM.

Which “apparent Kd” value [1] does the source give for “UGUCAGCGAAAGUUGACAUGUCUUACCGGUCGAGGACCGGUACGGCCGCCACUCGAUCACUCGCACAUGAGGAUCACCCAUGUUG” here?
The value was 18.9 nM.

And the “apparent Kd” value [2]?
Its value is 14.3 nM.

For “GAGGAAACUCACAUGAGGAUCACCCAUGUACGAGGACCGGUACGGCCGCCACUCGAAACCAUGGGCGGUAGUACAUGGAAACAUG”, which “apparent Kd” value [3] is on record?
Its value is 72.3 nM.

And the “apparent Kd” value [4]?
The value was 263 nM.

Which “apparent Kd” value [1] does the source give for “AACAUACAAUAUUAGGUGGAUAUAAGGCGGCGAGGACCGGUACGGCCGCCACUCGCGUACAUGAGGAUCACCCAUGUCUGAAACU” here?
The value was 20.4 nM.

What about the “apparent Kd” value [2] of the same sequence?
The value was 23.5 nM.
